Screens (PubChem)
Most compounds without a hit are left out; they make up all but 3.7% or so of the library.
Yeast lifespan up: yeast lifespan extension. S. cerevisiae growth with nicotinamide, OD615; deaD strain in restrictive glucose medium. inhibition of the nicotinamide effect, % at 10 µM. 0.68% of 130,000 active. AID 775;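 active = inhibition above a set limit, placed 3 SD over the median of all compounds, cut at about 26% in these data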;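 note: 0% = nicotinamide-treated wells and 100% = cells grown without nicotinamide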
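Assay system: engineered S. cerevisiae DeaD replicative-lifespan strain, galactose-grown log-phase cells; Buffer or medium: CSMM-D glucose medium, restrictive; Probe or stimulus: nicotinamide 1.5 mM; Compound: single dose 10 µM compound, 0.25% DMSO; Schedule: 4 h preincubation then 48 h treatment at 30 °C; Technique: OD615 measurement.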
HMGR II inh: E. faecalis class II HMG-CoA reductase inhibition; inhibition, % at 10 µM; 0.41% of 190,000 active; purified E. faecalis HMGR, NADPH absorbance 340 nm kinetic; AID 1066;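 active = inhibition above a set limit, the median over all tested compounds plus 3 SD, cut at about 9.5% in these data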;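 note: enzyme runs in reverse so mevalonate oxidation gives rising NADPH absorbance; 0% = complete reaction with DMSO and 100% = background rate lacking mevalonate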
INS promoter inh: TRM-6 insulin promoter activity inhibition | TRM-6 cells, insulin promoter-eGFP reporter, imaging; reporter expression induced with tamoxifen | AID 1273 | 0.9% of 130,000 active | inhibition, % at 2 µM;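 active = inhibition above the mean plus 3 SD, with well images judged a real hit on visual review, cut at about 60% in these data, passing the limit was not always enough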
RAM inhibit: blocks the yeast RAM network; AID 868; 1.8% of 190,000 active; S. cerevisiae dse1pr::URA3 reporter, 5-FOA growth OD615, 2 d; analog-sensitive cbk1-as2 kinase mutant strain; inhibition, % at 50 µM;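 active = inhibition above a set limit, 3 SD over mean compound inhibition, cut at about 8.4% in these data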;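 note: 0% = DMSO-only wells with no growth and 100% = 10 µM 1-NA-PP1 full growth; inhibition rescues growth on 5-FOA so higher OD means more RAM inhibition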
BB579 growth dn: yeast BB579 growth reduction in restrictive medium. 0.51% of 140,000 active. S. cerevisiae BB579 growth, OD615, 48 h. inhibition, % at 10 µM;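 active = inhibition above a set limit, 3 SD over the mean compound inhibition, cut at about 44% in these data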
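System: Saccharomyces cerevisiae DeaD strain BB579, replicative lifespan model yeast | Buffer or medium: Restrictive glucose-based CSMM-D medium | Times: 4 h preincubation and 48 h exposure at 30 °C | Detection: OD615 turbidity measurement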
Starred values were filed as active, the others as inactive.

For CC(=O)c1ccc(NC(=O)CSc2nnc(-c3ccco3)c(-c3ccco3)n2)cc1 the results were HMGR II inh -1.9 and RAM inhibit 3.4.
For CS(=O)(=O)c1ccc(Sc2nc3ccccc3[nH]2)c([N+](=O)[O-])c1 the results were Yeast lifespan up -17.9, HMGR II inh 0.0, INS promoter inh -29.4, RAM inhibit 1.9 and BB579 growth dn -26.6.
Screening CC(C)Cn1c(=O)c(C(=O)Nc2cnccn2)c(O)c2ccccc21 returned Yeast lifespan up 67.8*, HMGR II inh -5.4, RAM inhibit 0.5 and BB579 growth dn -23.4.
`COc1ccc(NC(=O)/C=C/c2cc(OC)c(OC)c(OC)c2)cn1` gave HMGR II inh -0.4, INS promoter inh -25.0 and RAM inhibit 9.0*.
`COCCCNC(=O)c1c(N)n(/N=C/c2cccs2)c2nc3ccccc3nc12` gave Yeast lifespan up -11.9, HMGR II inh -3.3, INS promoter inh 0.0, RAM inhibit 8.7* and BB579 growth dn -47.6.
`S=C1NC2(CCCCC2)NN1c1ccccc1` gave HMGR II inh -2.5 and RAM inhibit -0.5.
Screening O=S(=O)(Nc1c(S(=O)(=O)c2ccccc2)c2nc3ccccc3nc2n1C1CCCCC1)c1ccccc1 returned Yeast lifespan up 27.4*, HMGR II inh -1.6, RAM inhibit 0.8 and BB579 growth dn -8.8.
`NC(=O)c1cccnc1Nc1cccc([N+](=O)[O-])c1` gave HMGR II inh 0.7 and RAM inhibit 2.2.
CCC(c1nc2ccccc2c(=O)n1CCCn1ccnc1)N1C(=O)c2ccccc2C1=O (stereo not given) was read as Yeast lifespan up -12.5, HMGR II inh 2.9, INS promoter inh 21.6, RAM inhibit 0.0 and BB579 growth dn -33.1.
Screening Cc1ccc(NC(=O)c2c(Cl)nc3ccccn23)cc1 returned HMGR II inh -2.0 and RAM inhibit 2.5.
`C(#CC12CC3CC(CC(C3)C1)C2)CN1CCOCC1` gave HMGR II inh -2.6, INS promoter inh 23.5 and RAM inhibit -0.6.
Screening Cc1cc(C)n(C(=O)CNC(=O)C(c2ccccc2)c2ccccc2)n1 returned HMGR II inh -0.7, INS promoter inh 27.8, RAM inhibit 8.8* and BB579 growth dn -55.5.
O=C(Cn1ccc(C(F)(F)F)n1)Nc1cccc(S(=O)(=O)N2CCCCC2)c1 was read as HMGR II inh -1.0 and RAM inhibit 0.1.
For O=CN(/C=C1\Sc2ccccc2C1=O)Cc1ccccc1 the results were Yeast lifespan up 48.0*, HMGR II inh -1.9, INS promoter inh -17.1, RAM inhibit 0.0 and BB579 growth dn -25.9.
Screening O=C(Oc1c(Cl)cc(Cl)c2cccnc12)c1cccs1 returned HMGR II inh 1.5, INS promoter inh 28.6, RAM inhibit 0.4 and BB579 growth dn 98.9*.
COc1cccc(OC)c1C(=O)Nc1cc(C)nn1-c1nc2ccccc2[nH]1 was read as HMGR II inh -1.6, INS promoter inh 68.4* and RAM inhibit 2.3.
Screening CCCCC(=O)OCC(=O)Nc1ccc(C)c(F)c1 returned HMGR II inh -5.6 and RAM inhibit 0.6.
Screening O=C(Nc1ccc([N+](=O)[O-])cn1)C1CC2CCC1C2 (stereo not given) returned Yeast lifespan up 4.9, HMGR II inh -6.7, INS promoter inh 69.2*, RAM inhibit 0.7 and BB579 growth dn -18.3.
For Cc1nn(-c2ccccc2)c(Cl)c1/C=N/Nc1nnc(C)c(=O)[nH]1 the results were HMGR II inh 4.5, INS promoter inh 38.5 and RAM inhibit -0.2.
`CO/N=C/C1CCN(c2ncc(C(F)(F)F)cc2Cl)C1=O` (stereo not given) gave HMGR II inh -3.7 and RAM inhibit 0.4.
Screening CCN(CC)C(=O)c1ccc(NS(=O)(=O)c2ccccc2)cc1 returned Yeast lifespan up -5.5, HMGR II inh -1.7, INS promoter inh 100.0*, RAM inhibit 2.6 and BB579 growth dn -29.4.
For CCn1c(Sc2ccc([N+](=O)[O-])cn2)nnc1-c1ccco1 the results were HMGR II inh -1.9 and RAM inhibit -1.4.
